Laboratory results reported in ChEMBL document CHEMBL3580560, “Isolation, Structural Modification, and HIV Inhibition of Pentacyclic Lupane-Type Triterpenoids from Cassine xylocarpa and Maytenus cuzcoina” (J Nat Prod, 2015).

Key:
[1] = system: Human immunodeficiency virus 1; assay: Antiviral activity against HIV1 NL4.3-Ren infected in human MT2 cells assessed as inhibition of viral growth at 10 uM measured 48 hrs post infection by luminometry; format: functional; settings: Human immunodeficiency virus 1, NL4.3-Ren, MT2, 48 h
[2] = Cytotoxicity against mock-infected human MT2 cells assessed as reduction in cell viability incubated for 48 hrs by cell-titer Glo assay; format: cell-based
Summary of the method: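 Uninfected MT-2 cells received RPMI medium instead of viral supernatant and were treated in parallel with the same fivefold dilutions (100–0.032 μM). […] Values are the mean of at least three independent experiments.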

[3] = system: Human immunodeficiency virus 1; assay: Antiviral activity against HIV1 NL4.3-Ren infected in human MT2 cells assessed as inhibition of viral growth measured 48 hrs post infection by luminometry; format: functional, organism-based; settings: Human immunodeficiency virus 1, NL4.3-Ren, MT2, 48 h
Summary of the method: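 MT-2 cells infected with X4-tropic HIV-1 NL4.3-Ren supernatant produced in 293T cells. Fivefold serial dilutions from 100 to 0.032 μM were tested. At 48 h postinfection, cells were lysed and Renilla luciferase RLU were measured. IC50 was fitted from the dose–response curve; values are the mean of at least three independent experiments.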

[4] = Selectivity index, ratio of CC50 for mock-infected human MT2 cells to IC50 for HIV1 NL4.3-Ren infected in human MT2 cells; format: functional

| Compound | inhibition at 10 µM [1] | CC50 at 48 h [2] | IC50 [3] | Ratio CC50/IC50 [4] |
| --- | --- | --- | --- | --- |
| C=C(C)[C@@H]1CC[C@]2(COC(C)=O)CC[C@]3(C)[C@H](CC[C@@H]4[C@@]5(C)CCC(=O)C(C)(C)[C@@H]5CC[C@]43C)[C@@H]12 | > 50% | 20 µM | 13.4 µM | 1.5 |
| C=C(C)[C@@H]1CC[C@]2(COC(C)=O)CC[C@]3(C)[C@H](CC[C@@H]4[C@@]5(C)CC[C@H](O)C(C)(C)[C@@H]5CC[C@]43C)[C@@H]12 | < 50% | – | – | – |
| C=C(CO)[C@@H]1CC[C@]2(C)CC[C@]3(C)[C@H](CC[C@@H]4[C@@]5(C)CCC(=O)C(C)(C)[C@@H]5[C@H](O)C[C@]43C)[C@@H]12 | > 50% | 20 µM | 9.5 µM | 2.1 |
| C=C(C(=O)O)[C@@H]1CC[C@]2(C)CC[C@]3(C)[C@H](CC[C@@H]4[C@@]5(C)CCC(=O)C(C)(C)[C@@H]5CC[C@]43C)[C@@H]12 | > 50% | > 100 µM | 100 µM | – |
| CC(C)(O)[C@@H]1CC[C@]2(C)CC[C@]3(C)[C@H](CC[C@@H]4[C@@]5(C)CCC(=O)C(C)(C)[C@@H]5[C@H](O)C[C@]43C)[C@@H]12 | > 50% | > 100 µM | 7 µM | >14.3 |
| C=C(C)[C@@H]1CC[C@]2(C)CC[C@]3(C)[C@H](C[C@@H](O)[C@@H]4[C@@]5(C)C=CC(=O)C(C)(C)[C@@H]5CC[C@]43C)[C@@H]12 | > 50% | 60.4 µM | 8.7 µM | 6.9 |
| C=C(C)[C@@H]1CC[C@]2(C)CC[C@]3(C)[C@H](CC[C@@H]4[C@@]5(CO)CC[C@H](O)C(C)(C)[C@@H]5CC[C@]43C)[C@@H]12 | > 50% | 20 µM | 6.9 µM | 2.9 |
| C=C(COC(C)=O)[C@@H]1CC[C@]2(C)CC[C@]3(C)[C@H](CC[C@@H]4[C@@]5(C)CCC(=O)C(C)(C)[C@@H]5CC[C@]43C)[C@@H]12 | > 50% | 36.2 µM | 13.1 µM | 2.8 |
| CC(C)(O)[C@@H]1CC[C@]2(C)CC[C@]3(C)[C@H](CC[C@@H]4[C@@]5(C)CC[C@H](O)C(C)(C)[C@@H]5[C@H](O)C[C@]43C)[C@@H]12 | < 50% | – | – | – |
| C=C(C)[C@@H]1CC[C@]2(CO)CC[C@]3(C)[C@H](CC[C@@H]4[C@@]5(C)[C@H](O)C[C@@H](O)C(C)(C)[C@@H]5CC[C@]43C)[C@@H]12 | < 50% | – | – | – |
| C=C(C)[C@@H]1CC[C@]2(CO)CC[C@]3(C)[C@H](C[C@@H](O)[C@@H]4[C@@]5(C)CCC(=O)C(C)(C)[C@@H]5CC[C@]43C)[C@@H]12 | < 50% | – | – | – |
| C=C(C)[C@@H]1CC[C@]2(C)CC[C@]3(C)[C@H](C[C@@H](O)[C@@H]4[C@@]5(C)CC[C@@H](O)C(C)(C)[C@@H]5CC[C@]43C)[C@@H]12 | < 50% | – | – | – |
| C=C(C)[C@@H]1CC[C@]2(C)CC[C@]3(C)[C@H](CC[C@@H]4[C@@]5(C)[C@H](O)C[C@H](O)C(C)(C)[C@@H]5CC[C@]43C)[C@@H]12 | < 50% | – | – | – |
| C=C(C)[C@@H]1CC[C@]2(COC(=O)C(C)(C)C)CC[C@]3(C)[C@H](CC[C@@H]4[C@@]5(C)CC[C@H](O)C(C)(C)[C@@H]5CC[C@]43C)[C@@H]12 | < 50% | – | – | – |
| C=C(C)[C@@H]1CC[C@]2(COC(=O)CCCCCCC)CC[C@]3(C)[C@H](CC[C@@H]4[C@@]5(C)CC[C@H](O)C(C)(C)[C@@H]5CC[C@]43C)[C@@H]12 | < 50% | – | – | – |
| C=C(C)[C@@H]1CC[C@]2(COC(=O)c3ccccc3)CC[C@]3(C)[C@H](CC[C@@H]4[C@@]5(C)CC[C@H](O)C(C)(C)[C@@H]5CC[C@]43C)[C@@H]12 | < 50% | – | – | – |
| C=C(C)[C@@H]1CC[C@]2(COC(=O)c3cccc4ccccc34)CC[C@]3(C)[C@H](CC[C@@H]4[C@@]5(C)CC[C@H](O)C(C)(C)[C@@H]5CC[C@]43C)[C@@H]12 | < 50% | – | – | – |
| C=C(C)[C@@H]1CC[C@]2(COC(=O)c3ccc(Br)cc3)CC[C@]3(C)[C@H](CC[C@@H]4[C@@]5(C)CC[C@H](O)C(C)(C)[C@@H]5CC[C@]43C)[C@@H]12 | < 50% | – | – | – |
| C=C(C)[C@@H]1CC[C@]2(COS(=O)(=O)c3ccc(C)cc3)CC[C@]3(C)[C@H](CC[C@@H]4[C@@]5(C)CC[C@H](O)C(C)(C)[C@@H]5CC[C@]43C)[C@@H]12 | < 50% | – | – | – |
| C=C(C)[C@@H]1CC[C@]2(COC(=O)CCCCCCC)CC[C@]3(C)[C@H](CC[C@@H]4[C@@]5(C)CC[C@H](OC(=O)CCCCCCC)C(C)(C)[C@@H]5CC[C@]43C)[C@@H]12 | < 50% | – | – | – |

| Compound | inhibition at 10 µM [1] | CC50 at 48 h [2] | IC50 [3] | Ratio CC50/IC50 [4] |
| --- | --- | --- | --- | --- |
| C=C(C)[C@@H]1CC[C@]2(COC(=O)c3cccc4ccccc34)CC[C@]3(C)[C@H](CC[C@@H]4[C@@]5(C)CC[C@H](OC(=O)c6cccc7ccccc67)C(C)(C)[C@@H]5CC[C@]43C)[C@@H]12 | < 50% | – | – | – |
| C=C(C)[C@@H]1CC[C@]2(CO[Si](C)(C)C(C)(C)C)CC[C@]3(C)[C@H](CC[C@@H]4[C@@]5(C)CC[C@H](O)C(C)(C)[C@@H]5CC[C@]43C)[C@@H]12 | < 50% | – | – | – |
| CC(=O)OC[C@]12CC[C@@H](C(C)(O)CO)[C@@H]1[C@H]1CC[C@@H]3[C@@]4(C)CC[C@H](O)C(C)(C)[C@@H]4CC[C@@]3(C)[C@]1(C)CC2 (stereo partly drawn) | < 50% | – | – | – |
| CC(=O)OC[C@]12CC[C@@H]([C@]3(C)CO3)[C@@H]1[C@H]1CC[C@@H]3[C@@]4(C)CC[C@H](O)C(C)(C)[C@@H]4CC[C@@]3(C)[C@]1(C)CC2 | < 50% | – | – | – |
| C=C(COC(C)=O)[C@@H]1CC[C@]2(C)CC[C@]3(C)[C@H](CC[C@@H]4[C@@]5(C)CC[C@H](OC(C)=O)C(C)(C)[C@@H]5CC[C@]43C)[C@@H]12 | < 50% | – | – | – |
| C=C(C)[C@@H]1CC[C@]2(C)CC[C@]3(C)[C@H](CC[C@@H]4[C@@]5(C)CC(Br)C(=O)C(C)(C)[C@@H]5CC[C@]43C)[C@@H]12 (stereo partly drawn) | < 50% | – | – | – |
| C=C(C)[C@@H]1CC[C@]2(C)CC[C@]3(C)[C@H](C[C@@H](OC(C)=O)[C@@H]4[C@@]5(C)CCC(=O)C(C)(C)[C@@H]5CC[C@]43C)[C@@H]12 | < 50% | – | – | – |
| C=C(CCl)[C@@H]1CC[C@]2(C)CC[C@]3(C)[C@H](C[C@@H](OC(C)=O)[C@@H]4[C@@]5(C)CCC(=O)C(C)(C)[C@@H]5CC[C@]43C)[C@@H]12 | < 50% | – | – | – |
| C=C(CCl)[C@@H]1CC[C@]2(C)CC[C@]3(C)[C@H](C[C@@H](OC(C)=O)[C@@H]4[C@@]5(C)C=CC(=O)C(C)(C)[C@@H]5CC[C@]43C)[C@@H]12 | < 50% | – | – | – |
| CC(C)[C@@H]1CC[C@]2(C)CC[C@]3(C)[C@@H](CC[C@@H]4[C@@]5(C)CC[C@H](OC(=O)/C=C/c6ccc(O)c(O)c6)C(C)(C)[C@@H]5CC[C@]43C)[C@@H]12 | < 50% | – | – | – |
| C=C(CO)[C@@H]1CC[C@]2(C)CC[C@]3(C)[C@H](CC[C@@H]4[C@@]5(C)CCC(=O)C(C)(C)[C@@H]5CC[C@]43C)[C@@H]12 | < 50% | – | – | – |
| C=C(C)[C@@H]1CC[C@]2(CO)CC[C@]3(C)[C@H](CC[C@@H]4[C@@]5(C)CC[C@H](OC(=O)/C=C/c6ccc(O)c(O)c6)C(C)(C)[C@@H]5CC[C@]43C)[C@@H]12 | < 50% | – | – | – |
| C=C(CO)[C@@H]1CC[C@]2(C)CC[C@]3(C)[C@H](CC[C@@H]4[C@@]5(C)CC[C@H](O)C(C)(C)[C@@H]5CC[C@]43C)[C@@H]12 | < 50% | – | – | – |
| C=C(C)[C@@H]1CC[C@]2(CO)CC[C@]3(C)[C@H](CC[C@@H]4[C@@]5(C)CC[C@@H](O)C(C)(C)[C@@H]5CC[C@]43C)[C@@H]12 [3-EPI-BETULIN] | > 50% | 20 µM | 8.8 µM | 2.3 |
| C=C(C)[C@@H]1CC[C@]2(COC(C)=O)CC[C@]3(C)[C@H](CC[C@@H]4[C@@]5(C)CC[C@H](OC(C)=O)C(C)(C)[C@@H]5CC[C@]43C)[C@@H]12 [BETULIN DIACETATE] | < 50% | – | – | – |
| C=C(C)[C@@H]1CC[C@]2(CO)CC[C@]3(C)[C@H](CC[C@@H]4[C@@]5(C)CC[C@H](O)C(C)(C)[C@@H]5CC[C@]43C)[C@@H]12 [BETULIN] | < 50% | – | – | – |
| C=C(C)[C@@H]1CC[C@]2(C)CC[C@]3(C)[C@@H](CC[C@@H]4[C@@]5(C)C=CC(=O)C(C)(C)[C@@H]5CC[C@]43C)[C@@H]12 [GLOCHIDONE] | < 50% | – | – | – |
| C=C(C)[C@@H]1CC[C@]2(C)CC[C@]3(C)[C@H](CC[C@@H]4[C@@]5(C)CCC(=O)C(C)(C)[C@@H]5CC[C@]43C)[C@@H]12 [LUPENONE] | < 50% | – | – | – |
| C=C(C)[C@@H]1CC[C@]2(C)CC[C@]3(C)[C@H](CC[C@@H]4[C@@]5(C)CC[C@H](O)C(C)(C)[C@@H]5CC[C@]43C)[C@@H]12 [LUPEOL] | < 50% | – | – | – |
| C=C(C)[C@@H]1CC[C@]2(C)CC[C@]3(C)[C@@H](C[C@@H](O)[C@@H]4[C@@]5(C)CCC(=O)C(C)(C)[C@@H]5CC[C@]43C)[C@@H]12 [RIGIDENOL] | < 50% | – | – | – |
